Laboratory results: ChEMBL document CHEMBL3244103, “Modifications of primiaquine as antimalarials. 2. 5-Phenylthio and 5-anilino derivatives of primaquine” (J Med Chem, 1978)
Active and inactive are the calls of the source. The rule behind the calls is not given here.

How the values were obtained:
Plasmodium cynomolgi [1] = test: Antimalarial activity against Plasmodium cynomolgi infected in rhesus monkey at 10 mg/kg; format: functional, organism-based; set-up: dose 10 mg/kg
How it was run: (§1)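 Radical curative test in rhesus monkeys infected with P. cynomolgi, with compounds given at 0.5, 1 or 10 mg/kg. The read-out is either cures per number of animals treated or the day of relapse for animals not cured.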

Plasmodium cynomolgi [2] = test: Antimalarial activity against Plasmodium cynomolgi infected in rhesus monkey at 1 mg/kg; format: functional, organism-based; set-up: dose 1 mg/kg; how it was run: as §1
Plasmodium cynomolgi [3] = test: Antimalarial activity against Plasmodium cynomolgi infected in rhesus monkey at 0.5 mg/kg; format: functional, organism-based; set-up: dose 0.5 mg/kg; how it was run: as §1
Plasmodium berghei = test: Antimalarial activity against Plasmodium berghei infected in mouse at 320 to 640 mg/kg
Mus musculus = species on record: Mus musculus; test: Toxicity in mouse; conditions: in vivo
Rhesus monkey = test: Toxicity in rhesus monkey at 160 mg/kg; format: organism-based, Macaca mulatta; set-up: dose 160 mg/kg; conditions: in vivo

Question: `COc1cc(NC(C)CCCN)c2ncccc2c1Sc1cc(Cl)ccc1Cl` (stereo unspecified) was tested. Which Activity (Plasmodium cynomolgi [1]) did it give?
Answer: Active

Question: How did the Activity (Plasmodium cynomolgi [1]) turn out when `COc1cc(NC(C)CCCN)c2ncccc2c1Sc1cccc(Cl)c1` (stereo unspecified) was run?
Answer: Active

Question: How did the Activity (Plasmodium cynomolgi [1]) turn out when `COc1cc(NC(C)CCCN)c2ncccc2c1Sc1ccccc1Cl` (stereo unspecified) was run?
Answer: Active

Question: With `COc1cc(NC(C)CCCN)c2ncccc2c1Sc1cccc(C(F)(F)F)c1` (stereo unspecified) as the molecule, how does the Activity (Plasmodium cynomolgi [2]) read?
Answer: Active

Question: For `COc1cc(NC(C)CCCN)c2ncccc2c1Sc1ccc(Cl)cc1` (stereo unspecified), which Activity (Plasmodium cynomolgi [3]) is on record?
Answer: inactive

Question: And the Activity (Plasmodium cynomolgi [1])?
Answer: Active

Question: `COc1ccc(Sc2c(OC)cc(NC(C)CCCN)c3ncccc23)cc1.O=C(O)CC(O)(CC(=O)O)C(=O)O` (stereo unspecified) was tested. Which Activity (Plasmodium berghei) did it give?
Answer: Active

Question: What about the Activity (Mus musculus) of the same molecule?
Answer: Non-toxic

Question: Which Activity (Rhesus monkey) does the source give for `COc1cc(NC(C)CCCN)c2ncccc2c1.O=P(O)(O)O.O=P(O)(O)O` (stereo unspecified) [PRIMAQUINE PHOSPHATE] here?
Answer: Toxic

Question: With `COc1cc(NC(C)CCCN)c2ncccc2c1Sc1ccc2ccccc2c1` (stereo unspecified) as the molecule, how does the Activity (Plasmodium cynomolgi [1]) read?
Answer: Active

Question: How did the Activity (Plasmodium cynomolgi [1]) turn out when `COc1cc(NC(C)CCCN)c2ncccc2c1Sc1ccc(Cl)c(Cl)c1` (stereo unspecified) was run?
Answer: Active
